Assays:
[1] = biological target: T1, Melanin-concentrating hormone receptor 1 (Homo sapiens, UniProt Q99705); assay: Displacement of [125I]MCH from human MCH1 receptor expressed in CHO-K1 cells by scintillation counting; format: cell-based
How it was run: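 Membranes of CHO-K1 cells stably expressing human MCH1R incubated with [125I]-MCH and compound in 50 mM Tris, 10 mM MgCl2, 2 mM EDTA, bacitracin, 0.2% BSA, pH 7.4, 2 h at room temperature. Bound label collected by filtration onto GF/C filters and counted by scintillation. Non-specific binding defined with 1 µM unlabeled MCH. IC50 reported as mean of at least two experiments.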

[2] = biological target: T1, Melanin-concentrating hormone receptor 1; assay: Antagonist activity at human MCH1 receptor expressed in CHO-K1 cells assessed as inhibition of MCH-induced intracellular calcium mobilization by FLIPR assay; format: functional, cell-based
How it was run: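 CHO-K1 cells stably expressing human MCH1R, seeded at 3.0 × 10^4 per well and grown 24 h in DMEM/10% FBS with G418. Cells loaded with Fluo-4 AM plus 2.5 mM probenecid for 1 h at 37 °C, then washed into HBSS/20 mM Hepes/0.5% BSA/2.5 mM probenecid, pH 7.4. Compound added 5 min before MCH; Ca2+ mobilization read on FLIPR. IC50 is mean of ≥2 experiments.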

[3] = Intrinsic clearance in rat hepatocytes; format: ADME, cell-based, Liver, Hepatocyte
Rattus norvegicus [4] = assay: Antiobese activity in high fat fed Sprague-Dawley rat assessed as suppression of […] food intake at 30 mg/kg, po; format: functional
How it was run: (§1)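 Male SD rats with a 26-gauge guide cannula in the third ventricle, used after ≥1 week recovery. Rats fed high-fat diet ~3 h, then given compound (10 or 30 mg/kg) or vehicle orally. 1 h later MCH (5 µg/head in artificial CSF) was injected ICV, 1 h before dark onset. Food intake measured over 2 h; 15–20 rats per group, versus vehicle/MCH group.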

[5] = Clearance in rat at 1 mg/kg, iv and 3 mg/kg, po; format: ADME, organism-based; conditions: in vivo
How it was run: (§2)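 Rats dosed at 1 mg/kg IV and 3 mg/kg PO. Clearance, volume of distribution, half-life and oral bioavailability derived from these dosings; mean values, n = 3.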

[6] = Half life in rat at 1 mg/kg, iv and 3 mg/kg, po; format: ADME, organism-based; conditions: in vivo; how it was run: as §2
Rattus norvegicus [7] = assay: Antiobese activity in high fat fed Sprague-Dawley rat assessed as suppression of […] food intake at 10 mg/kg, po; format: functional; how it was run: as §1
[8] = Oral bioavailability in rat at 3 mg/kg; format: ADME, organism-based; conditions: in vivo; how it was run: as §2
Brain = assay: Drug level in rat brain at 30 mg/kg, po after 2 hrs; format: ADME, organism-based; set-up: dose 30 mg/kg, route oral; conditions: in vivo
How it was run: (§3)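 Rats given 30 mg/kg PO; plasma and brain levels determined 2 h post-dose, with brain/plasma ratio taken from these. Mean values, n = 3.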

[9] = Ratio of drug level from brain to plasma in rat at 30 mg/kg, po after 2 hrs; format: ADME, organism-based; set-up: dose 30 mg/kg, route oral; conditions: brain and plasma, read-out: BPR; how it was run: as §3
[10] = Volume of distribution in rat at 1 mg/kg, iv and 3 mg/kg, po; format: ADME, organism-based; conditions: in vivo; how it was run: as §2
[11] = Plasma concentration in rat at 30 mg/kg, po after 2 hrs; format: ADME, organism-based; set-up: dose 30 mg/kg, route oral; how it was run: as §3

T1 sequence (Q99705 whole entry): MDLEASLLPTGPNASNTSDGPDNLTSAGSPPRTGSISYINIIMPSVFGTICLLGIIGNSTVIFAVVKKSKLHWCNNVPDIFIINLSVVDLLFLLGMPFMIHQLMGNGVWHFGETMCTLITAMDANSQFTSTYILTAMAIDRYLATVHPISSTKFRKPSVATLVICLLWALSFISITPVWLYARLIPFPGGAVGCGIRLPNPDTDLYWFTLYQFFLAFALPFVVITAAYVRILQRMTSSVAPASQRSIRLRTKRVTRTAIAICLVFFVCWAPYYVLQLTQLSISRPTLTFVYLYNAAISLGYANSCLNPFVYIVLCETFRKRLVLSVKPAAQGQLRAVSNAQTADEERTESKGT

Row | SMILES | IC50 [1] [µM] | further results
1 | CN(c1nc2ccc(NC(=O)CCc3ccc(C(F)(F)F)cc3)cc2[nH]1)C1CCOC1 (centres undefined) | 0.027 | 
2 | CN(c1nc2ccc(NC(=O)CCc3ccc(C(F)(F)F)cc3)cc2[nH]1)C1CC1 | 0.024 | 
3 | CN(c1nc2ccc(NC(=O)CCc3ccc(C(F)(F)F)cc3)cc2[nH]1)C1CCCC1 | 0.004 | IC50 [2]: 0.022 µM
4 | CC(=O)N1CCC(N(C)c2nc3ccc(NC(=O)CCc4ccc(C(F)(F)F)cc4)cc3[nH]2)C1 (centres undefined) | 0.03 | 
5 | CN1CCC(N(C)c2nc3ccc(NC(=O)CCc4ccc(C(F)(F)F)cc4)cc3[nH]2)CC1 | 0.023 | 
6 | CC(C)N(C)c1ccc2nc(NC(=O)CCc3ccc(C(F)(F)F)cc3)ccc2n1 | 0.375 | 
7 | O=C(CCc1ccc(C(F)(F)F)cc1)Nc1ccc2nc(N3CCOCC3)[nH]c2c1 | 0.428 | 
8 | CC(C)N(C)c1nc2ccc(NC(=O)CCc3ccc(C(F)(F)F)cn3)cc2[nH]1 | 0.041 | 
9 | CC(C)N(C)c1nc2ccc(NC(=O)c3ncc(-c4ccc(F)cc4)cn3)cc2[nH]1 | 0.015 | CLint scaled [3]: 9 mL/min/kg
10 | CC(C)N(C)c1nc2ccc(NC(=O)c3ccc(-c4ccc(F)cc4)nc3)cc2[nH]1 | 0.0055 | CLint scaled [3]: 8 mL/min/kg
11 | CC(C)N(C)c1nc2ccc(NC(=O)c3cncc(-c4ccc(F)cc4)c3)cc2[nH]1 | 0.9 | 
12 | CC(C)N(C)c1nc2ccc(NC(=O)CCc3ccc(C(F)(F)F)cc3)cc2[nH]1 | 0.0059 | IC50 [2]: 0.021 µM; CLint scaled [3]: 32 mL/min/kg
13 | CCN(C)c1nc2ccc(NC(=O)CCc3ccc(C(F)(F)F)cc3)cc2[nH]1 | 0.019 | 
14 | CC(C)N(C)c1nc2ccc(NC(=O)c3ccc(-c4ccc(C(F)(F)F)cn4)cc3)cc2[nH]1 | 0.0031 | CLint scaled [3]: 16 mL/min/kg
15 | CC(C)N(C)c1nc2ccc(NC(=O)c3ccc(-c4ccccc4)nc3)cc2[nH]1 | 0.0088 | CLint scaled [3]: 12 mL/min/kg
16 | CN(c1nc2ccc(NC(=O)CCc3ccc(C(F)(F)F)cc3)cc2[nH]1)C1CCCCC1 | 0.0067 | IC50 [2]: 0.027 µM
17 | CC(C)N(C)c1ccc2cc(NC(=O)CCc3ccc(C(F)(F)F)cc3)cnc2n1 | 0.365 | 
18 | CCN(c1nc2ccc(NC(=O)CCc3ccc(C(F)(F)F)cc3)cc2[nH]1)C1CCCCC1 | 0.135 | 
19 | CC(C)N(C)c1nc2ccc(NC(=O)CCc3ccc(C(F)(F)F)cc3)cc2s1 | > 0.75 | 
20 | CC(C)N(C)c1nc2ccc(NC(=O)c3cnc(-c4ccc(F)cc4)cn3)cc2[nH]1 | 0.0027 | Activity (Rattus norvegicus [4]): 72%; clearance [5]: 11 mL/min/kg; half-life [6]: 2.3 h; Activity (Rattus norvegicus [7]): 32%; bioavailability [8]: 35%; Drug uptake (Brain): 1.4 nmol/g; Kp at 2 h [9]: 0.36; Vd [10]: 1.2 L/kg; concentration at 2 h [11]: 3.9 µM; CLint scaled [3]: 10 mL/min/kg
21 | CN(C)c1nc2ccc(NC(=O)CCc3ccc(C(F)(F)F)cc3)cc2[nH]1 | 0.012 | 

Reference: ChEMBL document CHEMBL1136956, “Identification of 2-aminobenzimidazoles as potent melanin-concentrating hormone 1-receptor (MCH1R) antagonists” (Bioorg Med Chem Lett, 2009)
